14-3-3 Bad inh: disrupts binding of bovine 14-3-3 zeta to phospho-Bad peptide; P63103; TR-FRET 14-3-3zeta/Dy647-pBad peptide displacement, 1 h; inhibition, % at 21.7 µM; 220,000 compounds, 0.71% hits;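 active means inhibition above about 70%, limit read from the data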
Target sequence (P63103 whole entry, looked up): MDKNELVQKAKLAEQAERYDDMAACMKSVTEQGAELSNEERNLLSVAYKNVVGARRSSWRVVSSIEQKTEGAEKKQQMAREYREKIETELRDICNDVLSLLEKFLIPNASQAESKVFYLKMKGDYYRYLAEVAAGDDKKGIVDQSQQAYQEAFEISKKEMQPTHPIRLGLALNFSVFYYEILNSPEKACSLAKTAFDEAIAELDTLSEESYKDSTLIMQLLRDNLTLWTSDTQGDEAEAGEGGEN
Hck Nef HTS: human Hck-Nef kinase inhibition; Recombinant Hck-YEEI plus Nef, Z-Lyte FRET kinase assay; AID 463187; 220,000 compounds, 0.68% hits; inhibition, % at 20 µM;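 active means Hck-Nef kinase inhibition above about 50%, limit read from the data; inactive means inhibition below that limit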
eIF4E-4G inh: blocks eIF4E binding to eIF4G; inhibition, % at 21.7 µM; 220,000 compounds, 0.37% hits; TR-FRET eIF4E-eIF4GI(517-606) binding, 2 h; AID 782; P63073+Q04637
Diaph act CS: diaphorase activation or chemical reduction counter-screen. activation factor at 20 µM. AID 1229. Diaphorase/resazurin coupled assay, resorufin fluorescence, 16 min; hits give high values; 1 = vehicle wells, 0 = NADH-free wells. 190,000 compounds, 0.005% hits;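 active means diaphorase activity raised at least twofold by the compound at 20 µM; inactive means activation factor below 2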
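Material: Clostridium kluyveri diaphorase, purified enzyme; Quantity: enzyme 0.07 U/mL final; Medium: HEPES pH 7.4 buffer with MgCl2 and Tween 20; Dosing: single compound dose of 20 µM, 1% DMSO final; Schedule: 16 min reaction at room temperature; Measured by: red resorufin fluorescence at 544/590 nm excitation/emission.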
NCF1 inh: p47phox (human) inhibition; inhibition, % at 24.7 µM; P14598; p47phox/p22phox peptide binding, fluorescence polarization, 2 h; 220,000 compounds, 0.53% hits
Target sequence (P14598 whole entry, looked up): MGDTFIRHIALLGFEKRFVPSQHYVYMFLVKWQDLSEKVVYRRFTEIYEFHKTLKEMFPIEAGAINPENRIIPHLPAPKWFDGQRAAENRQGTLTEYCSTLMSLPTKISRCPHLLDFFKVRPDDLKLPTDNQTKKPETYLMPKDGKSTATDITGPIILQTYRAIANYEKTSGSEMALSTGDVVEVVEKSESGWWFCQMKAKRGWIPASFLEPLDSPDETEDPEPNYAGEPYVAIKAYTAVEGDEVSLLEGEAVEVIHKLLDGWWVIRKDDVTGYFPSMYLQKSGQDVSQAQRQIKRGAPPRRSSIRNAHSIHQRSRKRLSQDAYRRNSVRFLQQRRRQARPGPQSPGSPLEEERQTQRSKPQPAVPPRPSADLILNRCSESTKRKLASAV
Each line names hits and unclear results; the compound was inactive in the other large screens; [ ] = another dose, or the depositor's remark. This is a sample that favours compounds with a hit; in the whole collection about 2% have one here.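 How the source made its calls, unless noted: active means inhibition above about 30% (limit read from the data); inactive means the rest.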

Cc1cc(Oc2ccc(=O)n(C)n2)nc(SCc2ccccc2)n1	none
CN(C(=O)Cn1cc(C(F)(F)F)ccc1=O)c1c(N)n(Cc2ccccc2)c(=O)[nH]c1=O	none (no result: Diaph act CS)
Cc1ccc(NC(=O)c2ccc(OCC3CCCO3)cc2)cc1 (configuration not stated)	none
CCOC(=O)C(=Cc1c[nH]c2ccc(S(=O)(=O)N(C)C)cc12)C(=O)OCC	none (no result: Diaph act CS)
Nc1nnn(CC(=O)N/N=C/c2cn[nH]c2-c2ccccc2)n1	none (no result: Diaph act CS)
CC(=O)Nc1ccc2nc(NC(=O)COc3ccc([N+](=O)[O-])cc3)sc2c1	none
O=C(O)c1ccc(/C=N/N2CCN(Cc3cccc4ccccc34)CC2)cc1	14-3-3 Bad inh 94.5
C/C(=N\Nc1ccc(Cl)cc1)c1c(O)cc(C)oc1=O	none
CCOC(=O)c1c(C)[nH]c(C(=O)OCCOc2ccccc2C)c1C	14-3-3 Bad inh 75.2[fluorescence artefact?]
Cc1ccccc1NC(=O)Cn1c(NCC(C)O)nc2ccccc21 (configuration not stated)	none
O=C(c1cccn2c(=O)c3cc(Cl)ccc3nc12)N1CCN(Cc2ccc3c(c2)OCO3)CC1	eIF4E-4G inh 46.1[fluorescence artefact?]
Cc1cc(C)n(-c2nnc3n2N=C(c2c[nH]c4ccccc24)CS3)n1	none
Cc1nc(=S)c2c([nH]1)-c1ccccc1CC21CCCCC1	none (no result: Diaph act CS)
COc1cc(/C=C(\C#N)C(=O)Nc2ccc3c(c2)OCCO3)ccc1O	none (no result: Diaph act CS)
O=C(c1cccs1)N1CCN(Cc2ccccc2)CC1	none
CN(C)CC(=O)c1ccc(-c2ccccc2)cc1	NCF1 inh 44.0
CC(=O)N(C)c1ccc(NC(=O)Nc2ccc(C)c(C)c2)cc1	none
CC1CCCC(NC(=O)C2CCC(CNc3c(N4CCCCC4)c(=O)c3=O)CC2)C1C (configuration not stated)	14-3-3 Bad inh 89.5 (no result: Diaph act CS)
CCOC(=O)C1=C(C)NC(SC)=C(C#N)C1CC(C)C (configuration not stated)	eIF4E-4G inh 44 (no result: Diaph act CS)
Cc1c(C=N)c(O)n(C)c(=O)c1C#N	none (no result: Diaph act CS)
COc1cc(/C=N/Nc2nc(-c3ccc(S(=O)(=O)N(C)C)cc3)cs2)ccc1O	eIF4E-4G inh 44.4 (no result: Diaph act CS)
COC1=CC(=O)CC(C)C12Oc1c(Cl)c(OC)cc(OC)c1C2=O (configuration not stated)	14-3-3 Bad inh 77
COc1ccc(-c2nnn(CC(=O)NCc3ccccc3)n2)cc1OC	none
N#CCN1CCC2(O)CCCCC2C1c1ccc2c(c1)OCO2 (configuration not stated)	none (no result: Diaph act CS)
O=C(c1cccs1)N1CCN(Cc2cccnc2)CC1	14-3-3 Bad inh 75.9 (no result: Hck Nef HTS)
C=CCOc1ccc(Br)cc1/C=N/O	none
C/C(=N\NC(=O)Cn1cc([N+](=O)[O-])cn1)c1ccc(O)cc1	none (no result: Diaph act CS)
CCOC(=O)c1cc2c(=O)n3ccccc3nc2n(CC2CCCO2)c1=NC(C)=O (configuration not stated)	Hck Nef HTS 193 (not shown: 14-3-3 Bad inh, eIF4E-4G inh, NCF1 inh)
Cc1ccc(S(=O)(=O)N2CCC(=O)N(C(COCc3ccc(C(F)(F)F)cc3)Cc3ccccc3)CC2)cc1 (configuration not stated)	14-3-3 Bad inh 82
CCOc1ccc2nc(Cl)c(C3CC(c4ccco4)=NN3S(=O)(=O)c3ccccc3)cc2c1 (configuration not stated)	Hck Nef HTS 59.1
CCC(C)(C)c1ccc(OCCCC[n+]2ccc(C)cc2)c(C(C)(C)CC)c1	NCF1 inh 33
COc1ccc2nc(N3C(=O)/C(=C/c4ccc(Cl)cc4)NC3=S)sc2c1	14-3-3 Bad inh 72[fluorescence artefact?]
COC(=O)C1c2ccccc2-c2ccccc21	14-3-3 Bad inh 77.9
CC(O)CNc1nc2ccccc2n1CC(=O)NCCc1ccc(Cl)cc1 (configuration not stated)	eIF4E-4G inh 34.4
COc1ccc2nc(N=Nc3c(O)ccc4ccccc34)sc2c1	NCF1 inh 34
Cc1cc(/C=C2\SC(=S)NC2=O)c(C)n1-c1ccccc1	Hck Nef HTS 53.2 (no result: Diaph act CS)
COc1ccccc1NC(=O)COc1ccc(/C=N/NC(=O)CSCc2cc(C)cc(C)c2)cc1	NCF1 inh 34
COC(=O)C1CCN(C(=O)c2cc3c(=O)n4cccc(C)c4nc3n2Cc2ccccc2)CC1	none (no result: Diaph act CS)
N#Cc1c(-c2cccnc2)c2c([nH]c1=S)CCCC2	NCF1 inh 33.4
Cc1cccn2c(=O)c3cc(C(=O)NCc4ccco4)c(=N)n(C(C)C)c3nc12	Hck Nef HTS 72
COc1cc([N+](=O)[O-])ccc1NC(=S)NC(=O)CC(C)(C)C	none
Oc1ccc(C(c2nnnn2C2CCCC2)N2CCc3ccccc3C2)cc1 (configuration not stated)	14-3-3 Bad inh 76.5
CC(NCc1ccc(N(C)C)cc1)C1CC2CCC1C2 (configuration not stated)	14-3-3 Bad inh 77.8
C=CCn1c(SCC(=O)Nc2ccccc2-c2ccccc2)nc2cc(C(=O)O)ccc2c1=O	none
CC1CCN(C(=S)c2ccccc2O)CC1	eIF4E-4G inh 30.7[fluorescence artefact?]
COc1ccc(NS(=O)(=O)c2cc(NC(=O)c3cnc(C)cn3)ccc2N2CCCC2)cc1	none
CN(C)c1ccc(NC(=O)CN2CCC(N3CCCCC3)CC2)cc1	14-3-3 Bad inh 74.9
CCOC(=O)C1(CC)CC(CSc2nc3ccccc3[nH]2)OC1=O (configuration not stated)	14-3-3 Bad inh 71.8
CC1(C)Cc2c(sc3nc(NCCN4CCOCC4)n4ncnc4c23)CO1	eIF4E-4G inh 61.4
CCOc1cc2[nH]c(=S)n(CCCCC(=O)NCc3ccco3)c(=O)c2cc1OCC	none
COc1cc2c(cc1NC(=O)C(C)OC(=O)c1ccc(S(=O)(=O)Nc3ccccc3Cl)cc1)oc1ccccc12 (configuration not stated)	none
O=C(Oc1cccnc1)c1ccco1	14-3-3 Bad inh 81.3
C(=N\n1cnnc1)/c1ccc(N2CCOCC2)s1	NCF1 inh 43
COc1ccc(CN2CCN(c3ccccn3)CC2)cc1OCc1ccccc1	14-3-3 Bad inh 70.2
CC(=O)C1=C(C)NC(SCC(N)=O)=C(C#N)C1CC(C)C (configuration not stated)	none
COc1ccc(C(=O)CCc2nc3ccccc3s2)cc1	none
CC(C)c1nc2c(c(=O)c3ccccc3n2C)c(=O)n1CCc1ccccc1	none (no result: Diaph act CS)
Cc1ccc(NC(=O)N(Cc2ccco2)Cc2cc3cc(C)cc(C)c3nc2Cl)cc1	NCF1 inh 160.1
CCN(CC)C1=CC2=CC(=C(C#N)C#N)CCC2CC1 (configuration not stated)	NCF1 inh 62
O=C(Nc1ccc(N2CCCCC2)cc1)c1cccnc1Cl	NCF1 inh 57
COc1ccc(CN2CCN(C(=O)c3ccco3)CC2)cc1OCc1ccccc1	14-3-3 Bad inh 83.8
CCC(CC)c1nnc(NC(=O)c2c(C)nn(Cc3ccccc3Cl)c2C)s1	none
COc1ccc(NS(=O)(=O)c2cc(NC(=O)c3cccnc3Cl)ccc2N2CCCC2)cc1	NCF1 inh active (no result: Diaph act CS)
O=C(c1cccnc1)N1CCN(CCCc2ccccc2)CC1	14-3-3 Bad inh 72.2
NC(=O)CSc1nnc(-c2cccc(S(=O)(=O)N3CCCCC3)c2)o1	14-3-3 Bad inh 84.5 (no result: Diaph act CS)
COCc1cc(C)nc(OC)c1C(N)=O	none

Assay outcomes from PubChem.
